Only some compounds are listed: those with a hit (about 1.8% of all), similar ones and a draw of the others.
SUMO1-SIM PPI – modulators of SUMO1 protein-protein interactions, primary screen, biochemical, uHTS; Small ubiquitin-related modifier 1 (Homo sapiens), P63165; SUMO1 binding to a labelled peptide, TR-FRET, 1 h; inhibition, % at 20 µM; 360,000 tested, 0.33% active; in the data active means inhibition above about 37%
LMPTP block – LMPTP phosphatase inhibitors, primary screen, biochemical, fluorescence intensity, uHTS. AID 651560, 2012. recombinant LMPTP-A, OMFP fluorogenic substrate. inhibition, % at 20 µM. 360,000 tested, 0.22% active;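 active means compounds that cut the enzyme signal by at least half of the control window in the single-dose screen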;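 further: plate controls were DMSO wells with enzyme plus substrate for no effect and substrate without enzyme for full effect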
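Test system: LMPTP-A, protein tyrosine phosphatase of low molecular weight; Input: 0.625 nM enzyme; Incubation: 50 min dark incubation at room temperature; Signal: endpoint fluorescence intensity from OMFP dephosphorylation; Read-out basis: % inhibition versus control wells.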
DNMT1 inh – human DNMT1 methyltransferase inhibitors, primary screen, biochemical, molecular beacon, fluorescence, HinP1I cleavage, uHTS. DNA (cytosine-5)-methyltransferase 1 (Homo sapiens), P26358. inhibition (reported as % activation of signal), % at 10 µM. 360,000 tested, 0.83% active. AID 588458, 2011; in the data active means inhibition above about 50%
HKDC1 inhibitor – HKDC1 hexokinase inhibitors, primary screen, biochemical, fluorescence, uHTS; inhibition, % at 20 µM; Q2TB90; AID 493160, 2011; 340,000 tested, 0.16% active; recombinant HKDC1, G6PDH/diaphorase resazurin coupled fluorescence;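 active means inhibition above about 35% when tested at 20 µM, limit read from the data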;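 further: plate controls were DMSO wells with enzyme for no effect and DMSO wells lacking enzyme for full effect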
Target sequence (Q2TB90 whole entry, looked up): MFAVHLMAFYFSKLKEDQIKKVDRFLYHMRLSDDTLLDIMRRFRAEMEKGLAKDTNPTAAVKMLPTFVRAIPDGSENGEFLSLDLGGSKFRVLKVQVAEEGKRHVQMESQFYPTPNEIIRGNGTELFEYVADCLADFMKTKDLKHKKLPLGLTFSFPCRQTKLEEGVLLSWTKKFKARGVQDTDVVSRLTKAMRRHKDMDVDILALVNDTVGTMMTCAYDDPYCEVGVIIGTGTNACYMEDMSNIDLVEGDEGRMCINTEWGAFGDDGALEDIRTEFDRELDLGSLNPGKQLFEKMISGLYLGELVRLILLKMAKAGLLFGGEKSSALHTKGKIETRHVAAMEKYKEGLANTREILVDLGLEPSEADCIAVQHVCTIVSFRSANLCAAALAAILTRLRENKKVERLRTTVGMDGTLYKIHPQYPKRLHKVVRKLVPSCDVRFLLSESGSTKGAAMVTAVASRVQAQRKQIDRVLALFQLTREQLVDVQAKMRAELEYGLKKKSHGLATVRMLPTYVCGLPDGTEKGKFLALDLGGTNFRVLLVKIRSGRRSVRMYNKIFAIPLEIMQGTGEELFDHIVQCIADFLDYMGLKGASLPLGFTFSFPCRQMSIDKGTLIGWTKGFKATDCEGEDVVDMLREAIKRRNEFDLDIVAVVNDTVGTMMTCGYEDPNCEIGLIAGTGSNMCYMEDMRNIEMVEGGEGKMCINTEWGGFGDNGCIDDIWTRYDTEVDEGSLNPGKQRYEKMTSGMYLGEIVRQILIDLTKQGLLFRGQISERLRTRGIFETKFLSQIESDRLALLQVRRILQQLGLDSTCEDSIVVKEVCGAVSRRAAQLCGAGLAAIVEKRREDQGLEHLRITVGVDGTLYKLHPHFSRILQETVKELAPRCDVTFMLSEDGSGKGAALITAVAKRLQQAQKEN
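System: Recombinant HKDC1 hexokinase | Amount: HKDC1 at 5 µg/mL | Reagent: Glucose with 1 mM ATP | Doses: Single 20 µM dose | Incubation: Reaction time 90 min, room temperature, protected from light | Signal: Coupled resazurin fluorescence, excitation 525 nm, emission 613 nm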
STEP block – STEP phosphatase inhibitors, primary screen, biochemical, fluorescence intensity, uHTS | Tyrosine-protein phosphatase non-receptor type 5 (Homo sapiens), P54829 | recombinant STEP, OMFP fluorogenic substrate | inhibition, % at 20 µM | 360,000 tested, 0.25% active | AID 588621, 2011;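 active means inhibition at 20 µM, scaled per plate between control wells, above about 37%, limit read from the data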;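 further: 0% = DMSO with enzyme and substrate and 100% = substrate only without enzyme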
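System: STEP phosphatase, cell-free reaction; Buffer or medium: Bis-Tris pH 6.0 buffer with DTT, detergent; Incubation: 20 min at room temperature, dark; Measured by: fluorescence, 480/540 nm.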
Scp1 inh – Scp-1 phosphatase inhibitors, primary screen, biochemical, colorimetric, uHTS; inhibition, % at 20 µM; AID 493091, 2011; 340,000 tested, 0.88% active; Recombinant Scp1, phosphopeptide, malachite green phosphate absorbance;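 active means inhibition above about 50% at 20 µM, limit read from the data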;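 further: plate controls were DMSO wells with enzyme for no effect and wells lacking enzyme for full effect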
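System: SCP-1 catalytic domain; Reagent: Phospho 17-mer peptide substrate; Doses: one concentration, 20 µM, with 1.0% DMSO; Incubation: 45 min room-temperature reaction, 5 min colour, 30 min stabiliser; Signal: Phosphate-binding colour reagent, absorbance read at 630 nm.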
DNMT1 interf DR – spectral interference with molecular beacon fluorescence, dose response, artefact control for DNMT1 inhibitor project, biochemical, fluorescent molecular beacon. 200 tested, under 10 active. shares compounds with DNMT1 inh. IC50, µM. spectral interference counter-screen; call rule not given here
DNMT1 inh conf – DNMT1 methyltransferase inhibitor retest, confirmation, biochemical, molecular beacon, fluorescence, single concentration | AID 602385, 2012 | 2,300 tested, 8% active | inhibition, % at 10 µM | DNMT1 molecular beacon HinP1I cleavage | shares compounds with DNMT1 inh;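 active means average inhibition of at least 30% in the single-concentration confirmation test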
Beacon interf – beacon fluorescence artifact counter-screen; shares compounds with DNMT1 inh; DNMT1 molecular beacon spectral interference counterscreen, fluorescence 485/520; activation (fluorescence interference), % at 10 µM; 2,300 tested, 1% active; AID 602387;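 active means activation of at least 30% at 10 µM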;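 further: DNMT1 catalytic domain with a HinP1I cleavage step and a FAM/dabcyl DNA beacon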
The depositor's hits bear a star.

Screening CCc1cc2c(=O)c(-c3cnn(-c4ccccc4)c3)c(C)oc2cc1OCC(=O)Nc1cccc(C)c1 returned SUMO1-SIM PPI 0, LMPTP block 0, DNMT1 inh 61*, HKDC1 inhibitor -14, STEP block 2, Scp1 inh -7, DNMT1 inh conf 2 and Beacon interf -4.
`O=S(=O)(Nc1cccc(-c2ccc3nncn3n2)c1)c1cc(F)ccc1F` gave SUMO1-SIM PPI -8, LMPTP block 0, DNMT1 inh 0, HKDC1 inhibitor 0, STEP block 0 and Scp1 inh 0.
For COc1ccc(C(CNC(=O)C(=O)NC2CCCCC2)N2CCN(C)CC2)cc1 (stereo not drawn) the results were SUMO1-SIM PPI 2, LMPTP block -1, DNMT1 inh -1, HKDC1 inhibitor -6, STEP block 3 and Scp1 inh -2.
For C=CCOc1ccc(C2=NOC(C(=O)Nc3ccc4c(c3)OCCO4)C2)cc1 (stereo not drawn) the results were SUMO1-SIM PPI 0, LMPTP block 2, DNMT1 inh -3, HKDC1 inhibitor 0, STEP block -1 and Scp1 inh -19.
Screening O=C(O)COc1ccc2nsnc2c1Cl returned SUMO1-SIM PPI 0, LMPTP block 0, DNMT1 inh -4, HKDC1 inhibitor -1, STEP block 3 and Scp1 inh 0.
For CCCCN(C(=O)c1cccc(N2C(=O)c3ccccc3C2=O)c1)c1c(N)n(CC(C)C)c(=O)[nH]c1=O the results were SUMO1-SIM PPI -16, LMPTP block -1, DNMT1 inh 0, HKDC1 inhibitor 1, STEP block 2 and Scp1 inh -3.
COc1cccc(CNC(=O)Cc2ccc(Br)cc2)c1 was read as SUMO1-SIM PPI 7, LMPTP block 0, DNMT1 inh 70*, HKDC1 inhibitor -10, STEP block -2, Scp1 inh 0, DNMT1 inh conf 2 and Beacon interf 2.
For COc1ccc(N(C(=O)Cn2nnc(-c3ccc(Cl)cc3)n2)C(C(=O)NCC2CCCO2)c2ccc(C)cc2)cc1 (stereo not drawn) the results were SUMO1-SIM PPI 5, LMPTP block -1, DNMT1 inh 55*, HKDC1 inhibitor -4, STEP block 7, Scp1 inh -9, DNMT1 inh conf 2 and Beacon interf -3.
For Cc1ccc(CN2CCSc3ccc(C(=O)NCc4ccccn4)cc32)cc1 the results were SUMO1-SIM PPI -1, LMPTP block 1, DNMT1 inh -5, HKDC1 inhibitor 5, STEP block 3 and Scp1 inh -2.
For CC(=O)Nc1ccc(CNc2nc3cc(-c4cccc(C(F)(F)F)c4)sc3c(=O)n2C)cc1 the results were SUMO1-SIM PPI -10, LMPTP block 5, DNMT1 inh 61*, STEP block 0, DNMT1 inh conf 5 and Beacon interf 7.
`Cc1cccc[n+]1CC(=O)/C=C1\N(C)c2ccccc2C1(C)C` gave SUMO1-SIM PPI -3, LMPTP block 0, DNMT1 inh 5, HKDC1 inhibitor -1, STEP block 0 and Scp1 inh -5.
`CCNC(=O)C1CCCN(Cc2cc(C(F)(F)F)ccc2Cl)CC1` (stereo not drawn) gave SUMO1-SIM PPI -5, LMPTP block -1, DNMT1 inh -4 and STEP block -1.
COc1ccc2cc(OCC(=O)NNC(=O)Nc3ccc(C(C)=O)cc3)ccc2c1 was read as SUMO1-SIM PPI -18, LMPTP block 23, DNMT1 inh 72*, HKDC1 inhibitor 3, STEP block 6, Scp1 inh 0, DNMT1 inh conf 6 and Beacon interf -3.
For COc1ccc(N(C(=O)Cn2nnc(-c3ccccc3F)n2)C(C(=O)NCC2CCCO2)c2ccc(Cl)cc2)cc1 (stereo not drawn) the results were SUMO1-SIM PPI 3, LMPTP block 1, DNMT1 inh 53*, HKDC1 inhibitor -7, STEP block 0, Scp1 inh -4, DNMT1 inh conf 3 and Beacon interf 1.
`COC(=O)c1c(C)[nH]c(-c2csc(N)n2)c1C` gave SUMO1-SIM PPI -1, LMPTP block 1, DNMT1 inh -10, HKDC1 inhibitor -8, STEP block 0 and Scp1 inh -5.
Screening CCOC(=O)c1c(C)nc2c(c1-c1cc(OC)ccc1OC)C(=O)c1ccccc1-2 returned SUMO1-SIM PPI -6, LMPTP block 2, DNMT1 inh -6, HKDC1 inhibitor 0, STEP block 5 and Scp1 inh -9.
`CCC(CC)c1nnc(NC(=O)CCc2ccccc2OC)s1` gave SUMO1-SIM PPI 6, LMPTP block 0, DNMT1 inh 3, HKDC1 inhibitor -6, STEP block 0 and Scp1 inh 2.
`CSc1cccc(N2CC(C(=O)N(CC(C)C)c3c(N)n(Cc4ccccc4)c(=O)[nH]c3=O)CC2=O)c1` (stereo not drawn) gave SUMO1-SIM PPI 4, LMPTP block 1, DNMT1 inh 12, HKDC1 inhibitor 0, STEP block 6 and Scp1 inh 7.
Screening CCCNC(=O)c1ccc2c(=O)n3c(-c4ccc(C)cc4)csc3nc2c1 returned SUMO1-SIM PPI -20, LMPTP block -2, DNMT1 inh 53*, HKDC1 inhibitor 16, STEP block 1, Scp1 inh 5, DNMT1 inh conf 13 and Beacon interf -2.
For CC(C(=O)NCc1ccccc1Cl)n1cc([N+](=O)[O-])cn1 (stereo not drawn) the results were SUMO1-SIM PPI -3, LMPTP block 1, DNMT1 inh -5, HKDC1 inhibitor -9, STEP block -2 and Scp1 inh -7.
For O=S(=O)(c1cc(O)ccc1O)c1cccc2c(S(=O)(=O)c3cc(O)ccc3O)cccc12 the results were SUMO1-SIM PPI 58*, LMPTP block 75*, DNMT1 inh 95*, HKDC1 inhibitor 31, STEP block 84*, Scp1 inh 69*, DNMT1 interf DR >99, DNMT1 inh conf 83* and Beacon interf 3.
